From article PMC6117112 (ACS chemical biology, 2018)
Like-named read-outs stand apart in the source and are kept apart here.

Columns and labels:
[1] = MTT cytotoxicity assay in A549 cells, in the dark; assay type: cell-based; details: human
[2] = assay type: cell-based; details: human, A549 cells
[3] = system: A549 cells; experiment: Mitochondrial bioenergetics; assay type: cell-based, human
In short: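 Seeded 20,000 cells/well 24 h before, then 4 h with vehicle (0.4% DMSO) or test compound (0.1, 1.0, 10 μM). One plate blue-LED illuminated 1 h at 37 °C, the other kept dark. XF base medium with 1 mM pyruvate, 2 mM glutamine, 25 mM glucose, pH 7.4; 30 min at 37 °C, no CO2. OCR over 80 min after oligomycin, FCCP, then rotenone/antimycin A (each 1.0 μM). Three experiments × 8 replicates; mean ±SEM; one-way ANOVA, Tukey.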

[4] = MTT cytotoxicity assay in HUVECs, in the dark; assay type: cell-based, human; details: human, HUVECs (human umbilical vein endothelial cells)
[5] = assay type: cell-based; details: human, HUVECs (human umbilical vein endothelial cells)
[6] = system: HUVECs; experiment: MTT cytotoxicity assay in HUVECs, in the dark; assay type: cell-based, human; details: HUVECs, non-illuminated
[7] = system: mitochondria; details: cited from earlier work
[8] = 10 μM, after 1 h of illumination to induce CO release

Q: Which results are given for `O=C(NCC[P+](c1ccccc1)(c1ccccc1)c1ccccc1)c1ccc(-c2oc3cc4ccccc4cc3c(=O)c2O)cc1.[Br-]` [Compound 2, (2-(4-(3-hydroxy-4-oxo-4H-benzo[g]chromen-2-yl)benzamido)ethyl)triphenylphosphonium bromide]?
A: IC50 [1]: 14.1 ± 2.7 µM; IC50 [2]: 4.6 ± 3.6 µM; ATP production (OCR) [3, 8]: decreased; basal respiration (OCR) [3, 8]: decreased; maximal respiration (OCR) [3, 8]: decreased; reserve capacity (OCR) [3, 8]: decreased; concentration needed to produce significant changes in bioenergetics parameters ([3]; light-triggered CO release): 10 µM; IC50 [4]: 1.51 ± 1.4 µM; IC50 [5]: 3.78 ± 1.5 µM

Q: What does the source list for `O=C(NCCCCCCCC[P+](c1ccccc1)(c1ccccc1)c1ccccc1)c1ccc(-c2oc3cc4ccccc4cc3c(=O)c2O)cc1` [Compound 3, (8-(4-(3-hydroxy-4-oxo-4H-benzo[g]chromen-2-yl)benzamido)octyl)triphenylphosphonium bromide]?
A: IC50 [1]: 8.48 ± 4 µM; IC50 [4]: 8.4 ± 3.6 µM

Q: Which IC50 [1] does the source give for `O=C(NCC[P+](c1ccccc1)(c1ccccc1)c1ccccc1)c1ccc(C(=O)Oc2cc3ccccc3cc2C(=O)O)cc1.[Br-]` [Compound 4, (2-(4-(((3-carboxynaphthalen-2-yl)oxy)carbonyl)benzamido)ethyl)triphenylphosphonium bromide] here?
A: > 100 µM

Q: What about the “cytotoxicity (MTT), result in words” value [6] of the same compound?
A: no cytotoxicity

Q: And the IC50 [5]?
A: > 100 µM

Q: With `O=C(NCCCCCCCC[P+](c1ccccc1)(c1ccccc1)c1ccccc1)c1ccc(C(=O)Oc2cc3ccccc3cc2C(=O)O)cc1` [Compound 5, (8-(4-(((3-carboxynaphthalen-2-yl)oxy)carbonyl)benzamido)octyl)triphenylphosphonium bromide] as the compound, how does the IC50 [1] read?
A: 69.1 ± 11 µM

Q: And the IC50 [4]?
A: 90 ± 7.5 µM

Q: Which IC50 [1] does the source give for `O=C(O)CC[P+](c1ccccc1)(c1ccccc1)c1ccccc1.[Br-]` [TPPBr, 2-carboxyethyl-triphenylphosphonium bromide, reference compound] here?
A: > 100 µM

Q: And the “changes in the mitochondrial bioenergetics profile” value ([3]; 0.1–10 μM, illuminated or non-illuminated cells)?
A: no significant changes

Q: And the IC50 [4]?
A: > 100 µM

Q: What about the IC50 [5] of the same compound?
A: > 100 µM

Q: For `O=c1cc(-c2ccccc2)oc2cc(O)c(O)c(O)c12` [baicalein], which “effect on mitochondrial bioenergetics” value [7] is on record?
A: decreases ATP-production via uncoupling of mitochondrial membranes

Q: Which “effect on mitochondrial bioenergetics” value [7] does the source give for `O=c1c(O)c(-c2ccc(O)c(O)c2)oc2cc(O)cc(O)c12` [quercetin] here?
A: increases basal respiration, maximal respiration, ATP-linked respiration and the reserve capacity of mitochondria
